Data on four compounds can be found in ChEMBL document CHEMBL3580633, “Benzoxaborole antimalarial agents. Part 4. Discovery of potent 6-(2-(alkoxycarbonyl)pyrazinyl-5-oxy)-1,3-dihydro-1-hydroxy-2,1-benzoxaboroles” (J Med Chem, 2015).

Usually IC50 stands for the concentration needed to halve the response being measured.

The subject of assay [1] is Plasmodium berghei. Description: Antiplasmodial activity against Plasmodium berghei infected in Swiss Webster mouse assessed as mouse survival at 3 mg/kg, po dosed once daily for 4 consecutive days beginning 1 hr after initial infection and measured on day 5 post infection by Giemsa staining method. It counts as functional. The essentials:
(§1)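 Female Swiss Webster mice (about 20 g) infected ip with 6 × 10^6 P. berghei-infected erythrocytes. Oral gavage once daily for 4 days, starting 1 h after infection. Vehicle PEG300/propylene glycol/water (55/25/20 by weight). Giemsa-smear parasitemia counted daily from day 4. Mice euthanised above 50% parasitemia. Survival followed to day 21, 5 mice per dose, chloroquine 30 mg/kg as reference.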

In assay [2] the test system is Plasmodium berghei. Description: Antiplasmodial activity against Plasmodium berghei infected in Swiss Webster mouse assessed as mouse survival at 33 mg/kg, po dosed once daily for 4 consecutive days beginning 1 hr after initial infection and measured on day 9 post infection by Giemsa staining method. It counts as functional. The essentials: (§2)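 Female Swiss Webster mice (about 20 g) were infected ip with 6 × 10^6 P. berghei-infected erythrocytes from a donor mouse. They were dosed by oral gavage once daily for 4 days, starting 1 h post-infection, in PEG 300/propylene glycol/water (55/25/20 by weight). Parasitemia was read daily on Giemsa smears from day 4, and mice were euthanized above 50% parasitemia. Percent survival was tracked to 21 days.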

Assay [3] has as its system Plasmodium berghei. Description: Antiplasmodial activity against Plasmodium berghei infected in Swiss Webster mouse assessed as mouse survival at 33 mg/kg, po dosed once daily for 4 consecutive days beginning 1 hr after initial infection and measured on day 10 post infection by Giemsa staining method. It counts as functional. The essentials: as §2
Assay [4] deals with Plasmodium berghei. Description: Antiplasmodial activity against Plasmodium berghei infected in Swiss Webster mouse assessed as mouse survival at 1 mg/kg, po dosed once daily for 4 consecutive days beginning 1 hr after initial infection and measured on day 9 post infection by Giemsa staining method. It counts as functional. The essentials: as §1
For assay [5], the system named is Plasmodium berghei. Description: Antiplasmodial activity against Plasmodium berghei infected in Swiss Webster mouse assessed as mouse survival at 1 mg/kg, po dosed once daily for 4 consecutive days beginning 1 hr after initial infection and measured on day 4 post infection by Giemsa staining method. It counts as functional. An outline of the steps: as §1
Assay [6] has as its system Plasmodium berghei. Description: Antiplasmodial activity against Plasmodium berghei infected in Swiss Webster mouse assessed as mouse survival at 1 mg/kg, po dosed once daily for 4 consecutive days beginning 1 hr after initial infection and measured on day 7 post infection by Giemsa staining method. It counts as functional. The essentials:
as §1

The test system of assay [7] is Plasmodium berghei. Description: Antiplasmodial activity against Plasmodium berghei infected in Swiss Webster mouse assessed as mouse survival at 100 mg/kg, po dosed once daily for 4 consecutive days beginning 1 hr after initial infection and measured on day 9 post infection by Giemsa staining method. It counts as functional. An outline of the steps: as §1
In assay [8] the test system is Plasmodium berghei. Description: Antiplasmodial activity against Plasmodium berghei infected in Swiss Webster mouse assessed as mouse survival at 1 mg/kg, po dosed once daily for 4 consecutive days beginning 1 hr after initial infection and measured on day 5 post infection by Giemsa staining method. It counts as functional. The essentials: as §1
The test system of assay [9] is Plasmodium berghei. Description: Antiplasmodial activity against Plasmodium berghei infected in Swiss Webster mouse assessed as mouse survival at 3 mg/kg, po dosed once daily for 4 consecutive days beginning 1 hr after initial infection and measured on day 8 post infection by Giemsa staining method. It counts as functional. The essentials:
as §1

Assay [10] has as its system Plasmodium berghei. Description: Antiplasmodial activity against Plasmodium berghei infected in Swiss Webster mouse assessed as mouse survival at 1 mg/kg, po dosed once daily for 4 consecutive days beginning 1 hr after initial infection and measured on day 6 post infection by Giemsa staining method. It counts as functional. The essentials:
as §1

Assay [11] has as its system Plasmodium berghei. Description: Antiplasmodial activity against Plasmodium berghei infected in Swiss Webster mouse assessed as mouse survival at 3 mg/kg, po dosed once daily for 4 consecutive days beginning 1 hr after initial infection and measured on day 9 post infection by Giemsa staining method. It counts as functional. The essentials:
as §1

In assay [12] the test system is Plasmodium berghei. Description: Antiplasmodial activity against Plasmodium berghei infected in Swiss Webster mouse assessed as mouse survival at 11 mg/kg, po dosed once daily for 4 consecutive days beginning 1 hr after initial infection and measured on day 6 post infection by Giemsa staining method. It counts as functional. The essentials:
as §1

The test system of assay [13] is Plasmodium berghei. Description: Antiplasmodial activity against Plasmodium berghei infected in Swiss Webster mouse assessed as mouse survival at 3 mg/kg, po dosed once daily for 4 consecutive days beginning 1 hr after initial infection and measured on day 7 post infection by Giemsa staining method. It counts as functional. An outline of the steps:
as §1

Assay [14] deals with Plasmodium berghei. Description: Antiplasmodial activity against Plasmodium berghei infected in Swiss Webster mouse assessed as mouse survival at 3 mg/kg, po dosed once daily for 4 consecutive days beginning 1 hr after initial infection and measured on day 6 post infection by Giemsa staining method. It counts as functional. The essentials: as §1
Assay [15] relates to Plasmodium berghei. Description: Antiplasmodial activity against Plasmodium berghei infected in Swiss Webster mouse assessed as […] dosed orally once daily for 4 consecutive days beginning 1 hr after initial infection and measured on day 4 after onset of treatment by Giemsa staining method. It counts as functional. To be noted: po. The essentials: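 In the P. berghei model, female Swiss Webster mice were infected ip with 6 × 10^6 infected erythrocytes. They were gavaged once daily for 4 days from 1 h post-infection, in PEG 300/propylene glycol/water (55/25/20 by weight), with 5 mice per dose. Parasitemia was counted on Giemsa smears. ED90 is the dose reducing parasitemia 90% versus vehicle controls 4 days after therapy began, fitted by nonlinear regression.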

Assay [16] deals with Plasmodium falciparum. Description: Antimalarial activity against chloroquine-resistant Plasmodium falciparum W2 cultured in human erythrocytes assessed as inhibition of parasite growth incubated for 48 hrs by YOYO-1 staining based flow cytometry. It counts as functional, organism-based. To be noted: W2, 48 h. (In general: In flow cytometry, cells or beads pass a laser one at a time.)

For assay [17], the system named is Plasmodium berghei. Description: Antiplasmodial activity against Plasmodium berghei infected in Swiss Webster mouse assessed as mouse survival at 100 mg/kg, po dosed once daily for 4 consecutive days beginning 1 hr after initial infection and measured on day 7 post infection by Giemsa staining method. It counts as functional. An outline of the steps: as §1
Assay [18] has as its system Plasmodium berghei. Description: Antiplasmodial activity against Plasmodium berghei infected in Swiss Webster mouse assessed as mouse survival at 11 mg/kg, po dosed once daily for 4 consecutive days beginning 1 hr after initial infection and measured on day 10 post infection by Giemsa staining method. It counts as functional. An outline of the steps: as §1
The test system of assay [19] is Plasmodium berghei. Description: Antiplasmodial activity against Plasmodium berghei infected in Swiss Webster mouse assessed as mouse survival at 11 mg/kg, po dosed once daily for 4 consecutive days beginning 1 hr after initial infection and measured on day 4 post infection by Giemsa staining method. It counts as functional. The essentials: as §1
For assay [20], the system named is Plasmodium berghei. Description: Antiplasmodial activity against Plasmodium berghei infected in Swiss Webster mouse assessed as mouse survival at 11 mg/kg, po dosed once daily for 4 consecutive days beginning 1 hr after initial infection and measured on day 9 post infection by Giemsa staining method. It counts as functional. The essentials:
as §1

The subject of assay [21] is Plasmodium berghei. Description: Antiplasmodial activity against Plasmodium berghei infected in Swiss Webster mouse assessed as mouse survival at 33 mg/kg, po dosed once daily for 4 consecutive days beginning 1 hr after initial infection and measured on day 4 post infection by Giemsa staining method. It counts as functional. An outline of the steps:
as §2

The subject of assay [22] is Plasmodium berghei. Description: Antiplasmodial activity against Plasmodium berghei infected in Swiss Webster mouse assessed as mouse survival at 100 mg/kg, po dosed once daily for 4 consecutive days beginning 1 hr after initial infection and measured on day 8 post infection by Giemsa staining method. It counts as functional. The essentials: as §1
The subject of assay [23] is Plasmodium berghei. Description: Antiplasmodial activity against Plasmodium berghei infected in Swiss Webster mouse assessed as mouse survival at 1 mg/kg, po dosed once daily for 4 consecutive days beginning 1 hr after initial infection and measured on day 8 post infection by Giemsa staining method. It counts as functional. An outline of the steps:
as §1

Assay [24] has as its system Plasmodium falciparum. Description: Antimalarial activity against chloroquine-sensitive Plasmodium falciparum 3D7 cultured in human erythrocytes incubated for 48 hrs by [3H]-hypoxanthine incorporation assay. It counts as functional, organism-based. An outline of the steps: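 3D7 parasites in human erythrocytes, RPMI-1640 with 0.5% Albumax II, […], 37 °C, 5% O2/5% CO2. Asynchronous cultures (0.5% parasitemia, 2% hematocrit) given 3-fold serial dilutions for 24 h. [3H]hypoxanthine then added for a further 24 h, and incorporation counted by scintillation. Normalised to drug-free infected cells. IC50 from at least three independent experiments.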

Turning to `O=C(O)c1cnc(Oc2ccc3c(c2)B(O)OC3)cn1`, the survival at 3 mg/kg with Plasmodium berghei [1] is 100%; with Plasmodium berghei [9], 20%; in the assay with Plasmodium berghei [11], 0%; in the assay on Plasmodium berghei [13], 60%; in the assay with Plasmodium berghei [14], 100%. The survival at 33 mg/kg in the assay on Plasmodium berghei [2] was 40%; in the assay with Plasmodium berghei [3] it was 40%; with Plasmodium berghei [21], 100%. Besides, the survival at 1 mg/kg was determined as 0% in the assay with Plasmodium berghei [4]; 100% in the assay with Plasmodium berghei [5]; 80% with Plasmodium berghei [6]; 100% in the assay with Plasmodium berghei [8]; 100% in the assay with Plasmodium berghei [10]; 40% in the assay on Plasmodium berghei [23]. Moreover, the results for the survival at 100 mg/kg in the assay on Plasmodium berghei [7], with Plasmodium berghei [17] and in the assay on Plasmodium berghei [22] were 60%, 100% and 100%, respectively. The survival at 11 mg/kg is 100% with Plasmodium berghei [12], 20% in the assay with Plasmodium berghei [18], 100% in the assay with Plasmodium berghei [19] and 20% with Plasmodium berghei [20]. For the same compound, the ED90 in the assay on Plasmodium berghei [15] is 30.3 mg/kg. Moreover, the IC50 with Plasmodium falciparum [16] amounted to 150 nM.

Regarding `O=C(O)c1ccc(Oc2ccc3c(c2)B(O)OC3)cn1`, the survival at 3 mg/kg amounted to 100% in the assay on Plasmodium berghei [1]; 20% with Plasmodium berghei [9]; 0% in the assay on Plasmodium berghei [11]; 60% in the assay on Plasmodium berghei [13]; 100% in the assay with Plasmodium berghei [14]. Further, the figures for the survival at 33 mg/kg in the assay with Plasmodium berghei [2] and with Plasmodium berghei [21] were 0% and 100%, respectively. The survival at 1 mg/kg was determined as 100% in the assay on Plasmodium berghei [5]; 60% in the assay on Plasmodium berghei [6]; 100% in the assay with Plasmodium berghei [8]; 100% in the assay with Plasmodium berghei [10]; 0% in the assay with Plasmodium berghei [23]. The survival at 100 mg/kg was 0% in the assay on Plasmodium berghei [7], 100% in the assay with Plasmodium berghei [17] and 80% with Plasmodium berghei [22]. Besides, the 50% inhibitory concentration (IC50) in the assay with Plasmodium falciparum [24] is 540 nM; in the assay on Plasmodium falciparum [16], 170 nM. Further, the survival at 11 mg/kg was 100% with Plasmodium berghei [12], 100% with Plasmodium berghei [19] and 0% with Plasmodium berghei [20]. The ED90 in the assay with Plasmodium berghei [15] was determined as 21.1 mg/kg.

Consider `COC(=O)c1cnc(Oc2ccc3c(c2)B(O)OC3)cn1`, for which the survival at 3 mg/kg with Plasmodium berghei [1] worked out at 100%; with Plasmodium berghei [9] it was 80%; in the assay on Plasmodium berghei [11], 40%; in the assay on Plasmodium berghei [13], 100%; in the assay on Plasmodium berghei [14] it was 100%. Also, the survival at 33 mg/kg with Plasmodium berghei [2], in the assay with Plasmodium berghei [3] and in the assay on Plasmodium berghei [21] was 100% throughout. Further, the survival at 1 mg/kg with Plasmodium berghei [4] was determined as 0%; with Plasmodium berghei [5], 100%; in the assay on Plasmodium berghei [6] it was 100%; in the assay on Plasmodium berghei [8] it was 100%; in the assay with Plasmodium berghei [10], 100%; in the assay on Plasmodium berghei [23], 40%. The survival at 100 mg/kg in the assay with Plasmodium berghei [7], in the assay on Plasmodium berghei [17] and in the assay with Plasmodium berghei [22] was 100% throughout. Also, the IC50 was 1.9 nM in the assay on Plasmodium falciparum [24] and 1.4 nM with Plasmodium falciparum [16]. In addition, the survival at 11 mg/kg with Plasmodium berghei [12] stood at 100%; with Plasmodium berghei [18] it was 80%; with Plasmodium berghei [19] it was 100%; with Plasmodium berghei [20], 80%. The ED90 in the assay with Plasmodium berghei [15] worked out at 7 mg/kg.

In the case of `NC(=O)c1cnc(Oc2ccc3c(c2)B(O)OC3)cn1`, the survival at 3 mg/kg in the assay with Plasmodium berghei [1] was 100%; with Plasmodium berghei [9] it was 60%; in the assay with Plasmodium berghei [11], 0%; in the assay with Plasmodium berghei [13], 80%; with Plasmodium berghei [14], 100%. Further, the values for the survival at 33 mg/kg with Plasmodium berghei [2], in the assay on Plasmodium berghei [3] and in the assay on Plasmodium berghei [21] were 60%, 0% and 100%, respectively. In addition, the survival at 1 mg/kg in the assay on Plasmodium berghei [4] turned out to be 0%; with Plasmodium berghei [5], 100%; in the assay on Plasmodium berghei [6] it was 60%; in the assay on Plasmodium berghei [8], 100%; in the assay with Plasmodium berghei [10], 100%; in the assay on Plasmodium berghei [23] it was 40%. In addition, the figures for the survival at 100 mg/kg with Plasmodium berghei [7], in the assay with Plasmodium berghei [17] and in the assay on Plasmodium berghei [22] were 60%, 100% and 100%, respectively. Also, the figures for the IC50 in the assay on Plasmodium falciparum [24] and in the assay on Plasmodium falciparum [16] were 350 nM and 210 nM, respectively. Moreover, the survival at 11 mg/kg with Plasmodium berghei [12] worked out at 100%; with Plasmodium berghei [18], 0%; in the assay on Plasmodium berghei [19] it was 100%; in the assay on Plasmodium berghei [20], 60%. Besides, the ED90 in the assay with Plasmodium berghei [15] stood at 38.7 mg/kg.
